Experimental data as given in article PMC9064604 (RSC Advances, 2019).
Like-named read-outs stand apart in the source and are kept apart here.

Legend:
[1] = tested on: human colon adenocarcinoma Caco-2; experiment: Cell viability assay; type: cell-based; conditions: Caco-2, 72 h, read-out: IC50 Caco-2, dark
[2] = tested on: human colorectal adenocarcinoma HT-29; experiment: Cell viability assay; type: cell-based; conditions: read-out: IC50 HT-29, dark
[3] = tested on: triple negative human breast adenocarcinoma MDA-MB-231; experiment: Cell viability assay; type: cell-based; conditions: MDA-MB-231, 72 h, read-out: IC50 MDA-MB-231, dark
[4] = tested on: murine melanoma B16-F10; experiment: Cell viability assay; type: cell-based; conditions: read-out: IC50 B16-F10, dark
[5] = tested on: human alveolar adenocarcinoma A549; experiment: Cell viability assay; type: cell-based; conditions: A549, 72 h, read-out: IC50 A549, dark
[6] = tested on: A549 cells; experiment: Quantification of cellular uptake by LC-MS/MS; type: cell-based, human
Procedure, shortened: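 A549 cells (1.2 × 10⁵/well) adhered overnight, then received 3 μM test compound. Medium was removed immediately or after 1, 3, 6, 12 or 24 h in the dark at 37 °C/5% CO₂. Cells were washed with PBS/1.5% DMSO, scraped into acetonitrile, sonicated and centrifuged. Extracts were quantified by LC-MS/MS against external standards (0.02–0.25 μM in A549 extract). Per-cell concentration assumed 1.7 pL cell volume; n = 4, mean ± SEM.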

IC50 [1] | IC50 ([2]; Homo sapiens, HT-29, 72 h) | IC50 [3] | IC50 ([4]; Mus musculus, B16-F10, 72 h) | IC50 [5] | Structure (SMILES) | maximum cellular concentration per cell ([6]; 3 μM, A549, assuming average cell volume of 1.7 pL and homogeneous distribution) | time at which cellular uptake was optimal / plateaued ([6]; A549, 3 μM) | IC50 ([2]; dark, 72 h, WST-1, mean ± SEM) | IC50 ([4]; dark, 72 h, WST-1, mean ± SEM)
> 100 µM | > 100 µM | 37.5 ± 0.14 µM | > 100 µM | > 100 µM | c1ccc(-c2ccccn2)nc1 [bipy, 2,2′-bipyridine] |  |  |  | 
> 100 µM | > 100 µM | > 100 µM | > 100 µM | > 100 µM | Cc1cc(-c2ccccc2)c2ccc3c(-c4ccccc4)cc(C)nc3c2n1 [BC, bathocuproine] | 2000 μM per cell | 3 h |  | 
 |  |  |  |  | N.N.[Cl][Pt][Cl] [Cisplatin, cisplatin] |  |  | > 100 µM | 7.7 ± 0.2 µM
